Data: ChEMBL document CHEMBL4007469, “Design and synthesis of dalbergin analogues and evaluation of anti-osteoporotic activity” (Bioorg Med Chem Lett, 2017)
Active and inactive are the calls of the source. The rule behind the calls is not given here.

How the values were obtained:
Mus musculus [1] = experiment: In vivo induction of osteogenesis in Balb/c mouse assessed as increase in mineral appositional rate in calvaria at 0.1 to 1 mg/kg/day, sc over calvarial surface for 5 consecutive days by fluorochromes tetracycline and calcein labeling based histomorphometric analysis; format: functional, organism-based
Summary of the method: (§1)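 Three-week-old Balb/c mice (3 per group) injected subcutaneously over the calvarial surface daily for 5 consecutive days at 0.1, 0.5, 1 and 5 mg/kg/day. Calvaria fixed in 4% formaldehyde, paraffin-embedded, H&E-stained; tetracycline and calcein (20 mg/kg each, ip) given for MAR/BFR histomorphometry; calvarial mRNA by RT-PCR. Mean ± SE, three independent experiments, versus untreated.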

Mus musculus [2] = experiment: Anti-osteoporotic activity in ovariectomized postmenopausal Balb/c mouse model assessed as improvement in micro-artchitectural parameter in vertebrae by measuring trabecular number at 1 mg/kg, po qd via gavage for 6 weeks by micro CT-scan analysis (reference value: 2.24 +/- 0.16 /millimeter); format: functional
Summary of the method: (§2)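 Female Balb/c mice, 8 weeks old, ovariectomized, 6 weeks osteopenia development, then 1.0 mg/kg/day or gum acacia vehicle by oral gavage once daily for 6 weeks (sham, OVx and treated groups). Bones collected after sacrifice for micro-CT of trabecular microarchitecture (BV/TV, Tb.N, Tb.Th, Tb.Sp, SMI) and biomechanical testing of femur and vertebrae (energy, stiffness); mean ± SE versus OVx.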

Mus musculus [3] = experiment: Anti-osteoporotic activity in ovariectomized postmenopausal Balb/c mouse model assessed as improvement in micro-artchitectural parameter in vertebrae by measuring trabecular separation at 1 mg/kg, po qd via gavage for 6 weeks by micro CT-scan analysis (reference value: 0.288 +/- 0.021 millimeter); format: functional; summary of the method: as §2
Mus musculus [4] = experiment: Anti-osteoporotic activity in ovariectomized postmenopausal Balb/c mouse model assessed as bone formation rate at 1 mg/kg, po qd via gavage for 6 weeks by fluorochromes tetracycline and calcein labeling based histomorphometric analysis (reference value: 0.098 +/- 0.01 um3.um2/day); format: functional
Mus musculus [5] = experiment: Anti-osteoporotic activity in ovariectomized postmenopausal Balb/c mouse model assessed as femur bone breaking strength by measuring energy at 1 mg/kg, po qd via gavage for 6 weeks by micro CT-scan analysis (reference value: 2.6 +/- 0.18 mJ); format: functional; summary of the method: as §2
Mus musculus [6] = experiment: Anti-osteoporotic activity in ovariectomized postmenopausal Balb/c mouse model assessed as improvement in micro-artchitectural parameter in tibia by measuring trabecular separation at 1 mg/kg, po qd via gavage for 6 weeks by micro CT-scan analysis (reference value: 0.387 +/- 0.038 millimeter); format: functional; summary of the method: as §2
Mus musculus [7] = experiment: Anti-osteoporotic activity in ovariectomized postmenopausal Balb/c mouse model assessed as trabecular bone formation by measuring increase in bone volume fraction at 1 mg/kg, po qd via gavage for 6 weeks by micro CT-scan analysis relative to control; format: functional; summary of the method: as §2
Mus musculus [8] = experiment: Anti-osteoporotic activity in ovariectomized postmenopausal Balb/c mouse model assessed as increase in Osx gene expression in femur bone at 1 mg/kg, po qd via gavage for 6 weeks by RT-PCR method; format: functional, organism-based
Summary of the method: (§3)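 Eight-week-old female Balb/c mice, ovariectomized and left 6 weeks for osteopenia to develop; groups sham+vehicle, OVx+vehicle, OVx+1.0 mg/kg/day, dosed once daily by oral gavage for 6 weeks in gum acacia/distilled water vehicle. Mice kept at 21°C, 12 h light/dark, chow and water ad libitum. Femoral bone mRNA or serum measured after sacrifice; mean ± SE versus OVx group.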

Mus musculus [9] = experiment: Anti-osteoporotic activity in ovariectomized postmenopausal Balb/c mouse model assessed as induction of femur bone marrow cell differentiation by measuring increase in ALP activity at 1 mg/kg, po qd via gavage for 6 weeks relative to control; format: functional
Summary of the method: (§4)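 Ovariectomized 8-week-old female Balb/c mice given 1.0 mg/kg/day orally by gavage for 6 weeks; bone marrow cells then cultured ex vivo. ALP activity read at 405 nm; mineralized nodules stained with Alizarin Red at day 21 of culture. Mean ± SE versus OVx group.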

Calvarial cell = experiment: Induction of mineralization in mouse calvarial cells assessed as calcium nodule formation at Emax incubated for 12 days by alizarin red-S staining based spectrophotometric method; format: functional
Summary of the method: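 Primary mouse calvarial osteoblasts treated with or without compound for 12 days, fixed in 4% formaldehyde, stained with alizarin red-S, and the stain extracted and quantified by the acetic acid method.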

Mus musculus [10] = experiment: In vivo induction of osteogenesis in Balb/c mouse assessed as bone formation at 5 mg/kg/day, sc over calvarial surface for 5 consecutive days by hematoxylin and eosin staining based fluorescence microscopic method; format: functional, organism-based; summary of the method: as §1
Mus musculus [11] = experiment: Osteogenic activity in Balb/c mouse drill-hole fracture model assessed as increase in aggrecan mRNA level at 1 mg/kg, po qd via gavage for 21 days by RT-PCR method
Mus musculus [12] = experiment: Anti-osteoporotic activity in ovariectomized postmenopausal Balb/c mouse model assessed as induction of femur bone marrow cell mineralization at 1 mg/kg, po qd via gavage for 6 weeks measured on day 21 post dose by alizarin red-S staining based assay relative to control; format: functional; summary of the method: as §4
Mus musculus [13] = experiment: Osteogenic activity in Balb/c mouse drill-hole fracture model assessed as structure model index at 1 mg/kg, po qd via gavage for 21 days by micro-CT method (reference value: 2.585 +/- 0.387)
Mus musculus [14] = experiment: Osteogenic activity in Balb/c mouse drill-hole fracture model assessed as increase in COL1 mRNA level at 1 mg/kg, po qd via gavage for 21 days by RT-PCR method relative to control
Mus musculus [15] = experiment: In vivo induction of osteogenesis in Balb/c mouse assessed as increase in bone formation rate in calvaria at 0.1 to 1 mg/kg/day, sc over calvarial surface for 5 consecutive days by fluorochromes tetracycline and calcein labeling based histomorphometric analysis; format: functional, organism-based; summary of the method: as §1
Mus musculus [16] = experiment: Anti-osteoporotic activity in ovariectomized postmenopausal Balb/c mouse model assessed as micro-artchitectural parameter in vertebrae by measuring bone volume fraction at 1 mg/kg, po qd via gavage for 6 weeks by micro CT-scan analysis (reference value: 13.92 +/-1.66%); format: functional; summary of the method: as §2
Mus musculus [17] = experiment: Anti-osteoporotic activity in ovariectomized postmenopausal Balb/c mouse model assessed as improvement in micro-artchitectural parameter in tibia by measuring trabecular thickness at 1 mg/kg, po qd via gavage for 6 weeks by micro CT-scan analysis (reference value: 0.0475 +/- 0.0005 millimeter); format: functional; summary of the method: as §2
Mus musculus [18] = experiment: Anti-osteoporotic activity in ovariectomized postmenopausal Balb/c mouse model assessed as increase in RunX2 gene expression in femur bone at 1 mg/kg, po qd via gavage for 6 weeks by RT-PCR method; format: functional, organism-based; summary of the method: as §3
Mus musculus [19] = experiment: Osteogenic activity in Balb/c mouse drill-hole fracture model assessed as increase in BMP2 mRNA level at 1 mg/kg, po qd via gavage for 21 days by RT-PCR method
Mus musculus [20] = experiment: Osteogenic activity in Balb/c mouse drill-hole fracture model assessed as trabecular thickness at 1 mg/kg, po qd via gavage for 21 days by micro-CT method (reference value: 0.111 +/- 0.006 millimeter)
Mus musculus [21] = experiment: Decrease in osteocalcin level in serum of ovariectomized postmenopausal Balb/c mouse model at 1 mg/kg, po qd via gavage for 6 weeks by ELISA; format: functional, organism-based; summary of the method: as §3

COc1cc2oc(=O)cc(-c3ccccc3)c2cc1OCCCCCN1CCN(C)CC1
Activity (Mus musculus [1]): Active | Activity (Mus musculus [2]): 4.63 /millimeter | Activity (Mus musculus [3]): 0.167 mm | Activity (Mus musculus [4]): 0.163 um3.um2/day | Activity (Mus musculus [5]): 4.55 mJ | Activity (Mus musculus [6]): 0.294 mm | fold change (FC) (Mus musculus [7]): 1.5 | Activity (Mus musculus [8]): Active | fold change (FC) (Mus musculus [9]): 2 | Activity (Calvarial cell): Active | Activity (Mus musculus [10]): inactive | Activity (Mus musculus [11]): Active | Activity (Mus musculus [12]): 50% | Activity_index (Mus musculus [13]): 0.496 | fold change (FC) (Mus musculus [14]): 6 | Activity (Mus musculus [15]): Active | Activity (Mus musculus [16]): 23.43% | Activity (Mus musculus [17]): 0.052 mm | Activity (Mus musculus [18]): Active | Activity (Mus musculus [19]): Active | Activity (Mus musculus [20]): 0.166 mm | Activity (Mus musculus [21]): Active
